Results on 2 compounds are retold here after ChEMBL document CHEMBL1146194, “The Anti-Trypanosoma cruzi activity of posaconazole in a murine model of acute Chagas' disease is less dependent on gamma interferon than that of benznidazole” (2007).

Assay type in all cases: functional
Assay [1] relates to Trypanosoma cruzi. In words: Antimicrobial activity against Trypanosoma cruzi Y infected IL12 knock out C57BL/6 mouse Chagas disease model assessed as percent of cured mouse at 20 mg/kg, po twice daily after 20 days. In a few lines: (§1)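 Male C57BL/6 mice aged 8–10 weeks (wild-type, IL-12p40 KO or IFN-γ KO) were infected i.p. with 5,000 blood trypomastigotes of the Y strain. From 4 dpi they were dosed orally at 20 mg/kg/day, split into two daily doses, for 20 consecutive days, in 2% methylcellulose with 0.5% Tween 80. Mice negative on fresh blood at 60 dpi had 0.5 ml orbital blood cultured in LIT medium at 28°C for 30–60 days. Cure meant negative on both tests.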

The subject of assay [2] is Trypanosoma cruzi. In words: Antimicrobial activity against Trypanosoma cruzi Y infected wild type C57BL/6 mouse Chagas disease model assessed as percent of cured mouse at 20 mg/kg, po twice daily after 20 days. The procedure, abridged: as §1
Assay [3] has as its system Mus musculus. In words: Effect on survival in Trypanosoma cruzi Y infected C57BL/6 mouse Chagas disease model assessed as mean survival time at 20 mg/kg, po twice daily after 20 days. In a few lines: (§2)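 Male C57BL/6 mice aged 8–10 weeks (wild-type or cytokine KO) were infected i.p. with 5,000 Y-strain blood trypomastigotes. From 4 dpi they received 20 mg/kg/day orally, split into two daily doses, for 20 days, in 2% methylcellulose with 0.5% Tween 80. Deaths were tracked to 60 dpi, and mortality was given as deaths/total. Mean survival time counted survivors as dying at 60 days. Log rank and Peto-Peto-Wilcoxon tests were used.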

Assay [4] deals with Mus musculus. In words: Mortality rate in Trypanosoma cruzi Y infected IL12 knock out C57BL/6 mouse Chagas disease model at 20 mg/kg, po twice daily after 20 days. In a few lines: as §2
Assay [5] concerns Mus musculus. In words: Effect on survival in Trypanosoma cruzi Y infected IFN-gamma knock out C57BL/6 mouse Chagas disease model assessed as mean survival time at 20 mg/kg, po twice daily after 20 days. The procedure, abridged: as §2
Assay [6] relates to Mus musculus. In words: Mortality rate in Trypanosoma cruzi Y infected IFN-gamma knock out C57BL/6 mouse Chagas disease model at 20 mg/kg, po twice daily after 20 days. In a few lines:
as §2

For assay [7], the system named is Trypanosoma cruzi. In words: Antimicrobial activity against Trypanosoma cruzi Y infected IFN-gamma knock out C57BL/6 mouse Chagas disease model assessed as percent of cured mouse at 20 mg/kg, po twice daily after 20 days. In a few lines:
as §1

Assay [8] has as its system Mus musculus. In words: Mortality rate in Trypanosoma cruzi Y infected wild type C57BL/6 mouse Chagas disease model at 20 mg/kg, po twice daily after 20 days. In a few lines: as §2
The test system of assay [9] is Mus musculus. In words: Effect on survival in Trypanosoma cruzi Y infected IL12 knock out C57BL/6 mouse Chagas disease model assessed as mean survival time at 20 mg/kg, po twice daily after 20 days. The procedure, abridged: as §2
In assay [10] the test system is Trypanosoma cruzi. In words: Antimicrobial activity against Trypanosoma cruzi Y infected wild type C57BL/6 mouse Chagas disease model assessed as percent of cured mouse at 100 mg/kg, po after 20 days. In a few lines:
(§3)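 Male mice, 8–10 weeks, infected i.p. with 5,000 blood trypomastigotes (Y strain, passaged in Swiss-Webster mice). From 4 dpi, dosed orally once daily for 20 consecutive days in water with arabic gum. Fresh tail blood examined to 60 dpi. Aparasitemic mice were then bled (0.5 ml), and blood was cultured in LIT medium at 28°C for 30–60 days. Cure means negative by both methods.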

Assay [11] concerns Mus musculus. In words: Effect on survival in Trypanosoma cruzi Y infected IL12 knock out C57BL/6 mouse Chagas disease model assessed as mean survival time at 100 mg/kg, po after 20 days. The procedure, abridged:
(§4)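 Male C57BL/6 mice aged 8–10 weeks (wild-type or cytokine KO) were infected i.p. with 5,000 Y-strain blood trypomastigotes. Treatment was oral, 100 mg/kg once daily in water with arabic gum, from 4 dpi for 20 consecutive days. Deaths were recorded up to 60 dpi, and mortality was given as deaths/total. Mean survival time assigned survivors a death time of exactly 60 days. Log rank and Peto-Peto-Wilcoxon tests were used.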

Assay [12] deals with Mus musculus. In words: Effect on survival in Trypanosoma cruzi Y infected C57BL/6 mouse Chagas disease model assessed as mean survival time at 100 mg/kg, po after 20 days. The procedure, abridged: as §4
For assay [13], the system named is Mus musculus. In words: Mortality rate in Trypanosoma cruzi Y infected IL12 knock out C57BL/6 mouse Chagas disease model at 100 mg/kg, po after 20 days. In a few lines: as §4
For assay [14], the system named is Mus musculus. In words: Effect on survival in Trypanosoma cruzi Y infected IFN-gamma knock out C57BL/6 mouse Chagas disease model assessed as mean survival time at 100 mg/kg, po after 20 days. The procedure, abridged: as §4
Assay [15] deals with Trypanosoma cruzi. In words: Antimicrobial activity against Trypanosoma cruzi Y infected IFN-gamma knock out C57BL/6 mouse Chagas disease model assessed as percent of cured mouse at 100 mg/kg, po after 20 days. The procedure, abridged: as §3
Assay [16] deals with Mus musculus. In words: Mortality rate in Trypanosoma cruzi Y infected IFN-gamma knock out C57BL/6 mouse Chagas disease model at 100 mg/kg, po after 20 days. The procedure, abridged: as §4
Assay [17] concerns Mus musculus. In words: Mortality rate in Trypanosoma cruzi Y infected wild type C57BL/6 mouse Chagas disease model at 100 mg/kg, po after 20 days. In a few lines:
as §4

Assay [18] has as its system Trypanosoma cruzi. In words: Antimicrobial activity against Trypanosoma cruzi Y infected IL12 knock out C57BL/6 mouse Chagas disease model assessed as percent of cured mouse at 100 mg/kg, po after 20 days. The procedure, abridged:
as §3

On to `CC[C@@H]([C@H](C)O)n1ncn(-c2ccc(N3CCN(c4ccc(OC[C@@H]5CO[C@@](Cn6cncn6)(c6ccc(F)cc6F)C5)cc4)CC3)cc2)c1=O` [POSACONAZOLE], for which the Activity in the assay with Trypanosoma cruzi [1] is listed as 35%; in the assay on Trypanosoma cruzi [2], 89%; in the assay on Mus musculus [4], 23%; in the assay on Mus musculus [6], 30%; with Trypanosoma cruzi [7], 15%; in the assay with Mus musculus [8], 0%. Moreover, the MST in the assay on Mus musculus [3] was greater than 60 days; with Mus musculus [5], 52.1 days; with Mus musculus [9], 59.2 days.

Consider `O=C(Cn1ccnc1[N+](=O)[O-])NCc1ccccc1` [BENZNIDAZOLE], for which the Activity in the assay with Trypanosoma cruzi [10] stood at 86%; in the assay on Mus musculus [13] it was 17%; with Trypanosoma cruzi [15], 0%; with Mus musculus [16], 100%; in the assay with Mus musculus [17], 0%; in the assay with Trypanosoma cruzi [18], 39%. Moreover, the MST is 59.6 days with Mus musculus [11], greater than 60 days with Mus musculus [12] and 42.1 days in the assay with Mus musculus [14].
